Screens deposited in PubChem by several laboratories.
Hits are enriched below; roughly 3.1% of the tested compounds scored in any of these assays.
ADAM17 inh: inhibits human ADAM17 | actives 0.83% (n = 370,000) | P78536 | recombinant ADAM17, EDANS/DABCYL FRET peptide cleavage | AID 720648 | inhibition, % at 6.95 µM;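 active means inhibition above the mean of compounds lying between control limits plus 3 SD, set per campaign, cut at about 8.5% in these data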;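 further: 0% = DMSO-only wells as the low control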
MPTP block: permeability transition pore inhibition; isolated mouse mitochondria, Ca2+ swelling absorbance, 30 min; AID 602449; inhibition, % at 10 µM; actives 1.4% (n = 360,000);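 active means inhibition of 50% or more, scaled per plate between neutral and stimulator controls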;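 further: 0% = DMSO wells given calcium and 100% = 1 mM EGTA wells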
aDG glyco act: increases alpha dystroglycan glycosylation. Pro5-aDG cells, alpha-DG glycosylation AlphaScreen (IIH6); 0% Pro5, 100% B10-LARGE cell signal. activation, % at 10 µM. actives 0.22% (n = 360,000). AID 624168;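 active means activation of at least 8% versus controls, or a plate z-score of at least 8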;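 further: Pro5 are CHO cells carrying HIG-tagged alpha-DG that lacks glycosylation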
Hep lipid drop: hepatic lipid droplet formation modulation | AML12 mouse hepatocytes, oleate lipid droplets, BODIPY imaging | inhibition, % at 6.5 µM | actives 0.4% (n = 240,000);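 active means lipid droplet intensity inhibited by at least 50%, with more than 500 cells counted; inconclusive means wells with under 300 cells, treated as cytotoxic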
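Assay system: AML12 mouse liver cells | Compound dosing: One dose, 6.5 µM compound | Read-out basis: Droplet intensity reduction, % inhibition | Measured by: Fluorescence imaging, 20x objective, two fields per well | Schedule: Overnight treatment with compound plus oleate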
V-ATPase pH: yeast V-ATPase proton transport regulation by pHLuorin | S. cerevisiae, pHLuorin cytosolic pH fluorescence | response, % at 10 µM | actives 0.37% (n = 350,000); in the data active means response mostly above about 7.3%, no sharp cut-off; inactive means mostly below about 5.4%; further: actives read high
ADAM10 inh: inhibits human ADAM10; inhibition, % at 7 µM; O14672; actives 0.62% (n = 370,000); AID 720582; recombinant ADAM10, EDANS/DABCYL FRET peptide cleavage, 3 h;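 active means inhibition above a per-campaign cutoff equal to the mean of compounds falling between control-based bounds plus 3 SD, cut at about 20% in these data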;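 further: 0% = DMSO wells while the 100% control is not disclosed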
Target sequence (O14672 214-748 limits assumed): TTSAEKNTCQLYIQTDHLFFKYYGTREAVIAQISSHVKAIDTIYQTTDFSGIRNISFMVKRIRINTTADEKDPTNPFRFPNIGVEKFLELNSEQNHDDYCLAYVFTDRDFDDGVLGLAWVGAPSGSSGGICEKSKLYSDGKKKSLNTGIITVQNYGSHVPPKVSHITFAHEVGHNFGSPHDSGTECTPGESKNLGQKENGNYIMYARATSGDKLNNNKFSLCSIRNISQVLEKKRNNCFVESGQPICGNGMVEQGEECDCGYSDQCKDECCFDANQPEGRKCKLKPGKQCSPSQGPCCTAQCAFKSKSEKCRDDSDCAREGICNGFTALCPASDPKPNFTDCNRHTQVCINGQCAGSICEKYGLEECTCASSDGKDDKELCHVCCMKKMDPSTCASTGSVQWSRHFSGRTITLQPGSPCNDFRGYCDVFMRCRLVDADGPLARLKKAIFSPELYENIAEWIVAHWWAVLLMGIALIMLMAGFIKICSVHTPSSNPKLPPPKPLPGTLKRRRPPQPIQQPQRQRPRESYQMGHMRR
Hep lipid conf: confirmation of inhibitors of hepatic lipid droplet formation. shares compounds with Hep lipid drop. AML12 mouse hepatocytes, BODIPY lipid droplet imaging; droplets induced with 100 µM oleic acid. inhibition, % at 5.2 µM. actives 65% (n = 870). AID 463183;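 active means inhibition of lipid droplet metric at least 50%, with more than 300 cells in each of four replicates; inconclusive means wells under 300 cells, flagged as toxic or low count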;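 further: plate controls were DMSO with oleic acid for no effect and 5 µM Triacsin-C for full effect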
AML12 tox img: AML12 hepatocyte cytotoxicity (counter-screen) | z-score at 5 µM | shares compounds with Hep lipid drop | actives 3% (n = 870) | AML12 mouse hepatocytes, DAPI nuclear morphology cytotoxicity imaging; stronger effect = higher value; cells fed 100 µM oleate overnight; in the data active means z-score above about 6.3;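 further: compound exposure lasted overnight at 37 °C before fixation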
AML12 tox ATP: AML12 hepatocyte cytotoxicity, confirmed; shares compounds with Hep lipid drop; AML12 mouse hepatocyte viability, ATP luminescence; cells loaded with 100 µM oleic acid; cytotoxicity, % at 50 µM; 530 tested, under 10 active; AID 463219;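 active means cytotoxicity above 50% in each of four replicates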;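 further: compound exposure lasted overnight at 37 °C before the ATP read; 0% = DMSO-treated cells and 100% = wells with no cells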
Starred values were filed as active, the others as inactive.

Cc1ccc(/C(N)=N/OC(=O)Cc2cccs2)cc1 was read as ADAM17 inh 1, MPTP block 3, aDG glyco act 0, V-ATPase pH -2 and ADAM10 inh -3.
`CC(C)CNC(=O)OCc1cn(Cc2ccc(F)cc2F)nn1` gave ADAM17 inh 0 and ADAM10 inh 3.
For Cc1ccccc1NC(=S)NCc1ccc(Cl)cc1 the results were ADAM17 inh 2, MPTP block 8, aDG glyco act 0, Hep lipid drop -11, V-ATPase pH 1 and ADAM10 inh 3.
`CCOc1ccc(CCNC(=O)COC(=O)/C=C/c2ccc(OC)c(OC)c2)cc1OCC` gave ADAM17 inh -16, MPTP block -1, aDG glyco act 0, Hep lipid drop 94*, V-ATPase pH -1, ADAM10 inh -57, Hep lipid conf 109*, AML12 tox img -0.73 and AML12 tox ATP 7.
Screening c1ccc(-c2csc(NNC3=NCCCCC3)n2)cc1 returned ADAM17 inh 7, MPTP block 5, aDG glyco act -1, Hep lipid drop 63*, V-ATPase pH -4, ADAM10 inh 20, Hep lipid conf 115*, AML12 tox img -0.27 and AML12 tox ATP 31.
CO[C@H]([C@H](C)/C=C/N(C)C=O)[C@@H](C)C(O)CC[C@H](C)[C@H](O)[C@H](C)[C@H]1OC(=O)/C=C/C(C)=C/C[C@H](O)C[C@@H]2C=CC[C@@H](C[C@H](OC)[C@@]3(CO3)[C@@H](OC)C[C@@H](OC)[C@@H]1C)O2 (stereo partly specified) was read as ADAM17 inh -5 and ADAM10 inh 3.
COc1ccc(-c2csc(NNC3=NCCCCC3)n2)cc1 was read as ADAM17 inh -1, Hep lipid drop 115*, ADAM10 inh -5, Hep lipid conf 112*, AML12 tox img -0.25 and AML12 tox ATP 32.
Screening CN1C(=O)C[C@@](C#N)(C(=O)NCc2ccccc2)[C@H]1c1ccccc1 returned ADAM17 inh -2 and ADAM10 inh -2.
`CC(C)Oc1ccc(C(=O)OC(C)C(=O)Nc2nc(-c3cccc([N+](=O)[O-])c3)cs2)cc1` (stereo unspecified) gave ADAM17 inh -1, MPTP block 9, aDG glyco act 0, Hep lipid drop 91*, V-ATPase pH -3, ADAM10 inh 1, Hep lipid conf 97*, AML12 tox img 0.34 and AML12 tox ATP 10.
COc1ccc(-n2c(=O)c3c4c(sc3n(CC(=O)Nc3cc(C)[nH]n3)c2=O)CCC4)c(OC)c1 was read as ADAM17 inh -5, MPTP block 2, aDG glyco act 0, Hep lipid drop 51*, V-ATPase pH -2, ADAM10 inh -8, Hep lipid conf 23 and AML12 tox img 0.11.
For CCOc1ccc(NC(=O)CN(C)C(=O)c2ccc(C)c(S(=O)(=O)N3CCCCC3)c2)cc1OCC the results were ADAM17 inh -6, MPTP block -1, aDG glyco act 0, Hep lipid drop 63*, V-ATPase pH 7, ADAM10 inh -12, Hep lipid conf 63*, AML12 tox img 0.13 and AML12 tox ATP 14.
For C/C(=N\Nc1ccc(S(=O)(=O)Nc2ccccc2)cc1[N+](=O)[O-])c1ccc(N2CCOCC2)cc1 the results were ADAM17 inh -8, MPTP block 7, aDG glyco act 0, Hep lipid drop 51*, V-ATPase pH 0, ADAM10 inh -6, Hep lipid conf 72*, AML12 tox img -0.2 and AML12 tox ATP 22.
C=C1C(C(=O)N2CCOCC2)C1C(=O)N1CCOCC1 (stereo unspecified) was read as ADAM17 inh 4, MPTP block -1, aDG glyco act 0, V-ATPase pH 3 and ADAM10 inh -3.
Screening O=C(NCCc1c[nH]c2ccccc12)OCc1cn(Cc2ccccc2F)nn1 returned ADAM17 inh -6 and ADAM10 inh -12.
`Cc1cccc(NC2=C(NCCO)C(=O)c3ccccc3C2=O)c1` gave ADAM17 inh -15, MPTP block 2, aDG glyco act 0, Hep lipid drop 89*, V-ATPase pH 2, ADAM10 inh -46, Hep lipid conf 97*, AML12 tox img 0.31 and AML12 tox ATP 22.
Screening CCC1(C(=O)OC)NC(c2ccco2)C2C(=O)N(c3ccc(F)cc3)C(=O)C21 (stereo unspecified) returned ADAM17 inh -2, MPTP block 0, aDG glyco act 0, Hep lipid drop -9, V-ATPase pH 0 and ADAM10 inh -4.
For CCC(C)(C)NC(=O)C(c1ccc(C)cc1)N(CC1CCCO1)C(=O)CCC(=O)Nc1ccccn1 (stereo unspecified) the results were ADAM17 inh -1, MPTP block 1, aDG glyco act 0, Hep lipid drop 61*, V-ATPase pH -5, ADAM10 inh -1, Hep lipid conf 51 and AML12 tox img -0.15.
Screening CCCOc1ccc(CNC(=O)c2ccc3nc(N4CCOCC4)sc3c2)cc1 returned ADAM17 inh 1, MPTP block 3, aDG glyco act 0, Hep lipid drop 54*, V-ATPase pH -1, ADAM10 inh -4, Hep lipid conf 99*, AML12 tox img -0.65 and AML12 tox ATP 12.
Screening O=[N+]([O-])c1ccc2nc(-c3cccnc3)[nH]c2c1 returned ADAM17 inh 0, MPTP block -1, aDG glyco act 0, Hep lipid drop 8, V-ATPase pH 3 and ADAM10 inh 1.
`O=C1CN(C(=O)Cn2ncc(Cl)c(Cl)c2=O)c2ccccc2N1` gave ADAM17 inh -2, MPTP block 0, aDG glyco act 0, Hep lipid drop 126*, V-ATPase pH -4, ADAM10 inh -13, Hep lipid conf 0 and AML12 tox img 0.66.
`COc1cccc([C@H]2NC(=O)C/C=C/[C@@H](C)[C@@H](c3cccc(OC)c3)NC(=O)C/C=C/[C@H]2C)c1` gave ADAM17 inh -1 and ADAM10 inh -12.
